Holding throughout (format): functional, Mus musculus
For assay [1], the system named is P388. The assay can be described thus: Average weight change of mice was determined on day 6 after intraperitoneal injection on day 1 at a dose of 100 mg/kg following intraperitoneal implant of P388 leukemia cells in CDF1 mice. An outline of the steps: (§1)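 Female CDF₁ mice (16–20 g), six per dose, implanted ip with 10⁶ P388 cells kept as ascites in DBA/2 mice. Single ip dose of freshly prepared aqueous solution 1 day post-implant. Body weight change averaged per dose group, read on day 6, in grams.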

The test system of assay [2] is P388. The experiment in a line: Antitumor activity was determined after intraperitoneal injection on day 1 at a dose of 400 mg/kg following intraperitoneal implant of P388 leukemia cells in CDF1 mice. In a few lines: (§2)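 P388 leukemia carried as ascites in DBA/2 mice; 10⁶ cells implanted ip into female CDF₁ mice (16–20 g), six per dose, 10 as untreated leukemia controls. Single ip dose of freshly prepared aqueous solution 1 day after implant. Daily observation for 30 days; activity taken as median survival time, treated vs untreated groups (% T/C).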

For assay [3], the system named is P388. The assay can be described thus: Antitumor activity was determined after intraperitoneal injection on day 1 at a dose of 200 mg/kg following intraperitoneal implant of P388 leukemia cells in CDF1 mice. An outline of the steps: as §2
Assay [4] deals with P388. The experiment in a line: Average weight change of mice was determined on day 6 after intraperitoneal injection on day 1 at a dose of 50 mg/kg following intraperitoneal implant of P388 leukemia cells in CDF1 mice. In a few lines:
as §1

The test system of assay [5] is P388. The experiment in a line: Antitumor activity was determined after intraperitoneal injection on day 1 at a dose of 100 mg/kg following intraperitoneal implant of P388 leukemia cells in CDF1 mice. In a few lines: as §2
Assay [6] relates to P388. The assay can be described thus: Average weight change of mice was determined on day 6 after intraperitoneal injection on day 1 at a dose of 200 mg/kg following intraperitoneal implant of P388 leukemia cells in CDF1 mice. In a few lines:
as §1

In assay [7] the test system is P388. The experiment in a line: Antitumor activity was determined after intraperitoneal injection on day 1 at a dose of 50 mg/kg following intraperitoneal implant of P388 leukemia cells in CDF1 mice. An outline of the steps: as §2
For assay [8], the system named is P388. The experiment in a line: Average weight change of mice was determined on day 6 after intraperitoneal injection on day 1 at a dose of 400 mg/kg following intraperitoneal implant of P388 leukemia cells in CDF1 mice. In a few lines:
as §1

Assay [9] has as its system P388. The experiment in a line: Antitumor activity was determined after intraperitoneal injection on day 1 at a dose of 128 mg/kg following intraperitoneal implant of P388 leukemia cells in CDF1 mice. An outline of the steps: as §2
The test system of assay [10] is P388. The assay can be described thus: Average weight change of mice was determined on day 6 after intraperitoneal injection on day 1 at a dose of 32 mg/kg following intraperitoneal implant of P388 leukemia cells in CDF1 mice. An outline of the steps:
as §1

A short description of assay [11]: Average weight change of mice was determined on day 6 after intraperitoneal injection on day 1 at a dose of 256 mg/kg following intraperitoneal implant of P388 leukemia cells in CDF1 mice. An outline of the steps: as §1
Assay [12] concerns P388. The assay can be described thus: Average weight change of mice was determined on day 6 after intraperitoneal injection on day 1 at a dose of 128 mg/kg following intraperitoneal implant of P388 leukemia cells in CDF1 mice. In a few lines: as §1
Assay [13] has as its system P388. The assay can be described thus: Average weight change of mice was determined on day 6 after intraperitoneal injection on day 1 at a dose of 64 mg/kg following intraperitoneal implant of P388 leukemia cells in CDF1 mice. An outline of the steps:
as §1

Assay [14] deals with P388. The assay can be described thus: Antitumor activity was determined after intraperitoneal injection on day 1 at a dose of 256 mg/kg following intraperitoneal implant of P388 leukemia cells in CDF1 mice. An outline of the steps:
as §2

In assay [15] the test system is P388. The experiment in a line: Antitumor activity was determined after intraperitoneal injection on day 1 at a dose of 64 mg/kg following intraperitoneal implant of P388 leukemia cells in CDF1 mice. In a few lines: as §2
For assay [16], the system named is P388. The assay can be described thus: Antitumor activity which was determined after intraperitoneal injection on day 1 at a dose of 32 mg/kg following intraperitoneal implant of P388 leukemia cells in CDF1 mice. An outline of the steps: as §2

Structures are written as SMILES.

Take `CCOC(=O)NP(=O)(N1CC1(C)C)N1CC1(C)C` (stereo not given) [METUREDEPA]: the AWC with P388 [1] is recorded as -0.4 g; in the assay on P388 [4], -0.7 g; with P388 [6], -0.2 g; with P388 [8], -1.3 g. Moreover, the T/C in the assay on P388 [2] amounted to 244%; in the assay with P388 [3], 231%; in the assay on P388 [5], 181%; with P388 [7] it was 163%.
Consider `Cc1cn(C2CC(O)C(CNP(=O)(N3CC3(C)C)N3CC3(C)C)O2)c(=O)[nH]c1=O` (stereo not given), for which the T/C in the assay on P388 [9] is 150%; in the assay on P388 [14] it was 156%; in the assay with P388 [15] it was 150%; in the assay on P388 [16], 131%. For the same compound, the AWC in the assay on P388 [10] is recorded as -0.7 g; in [11], -0.7 g; in the assay with P388 [12] it was -0.8 g; in the assay with P388 [13], -0.4 g.
`CC(=O)OC[C@H]1O[C@@H](n2cc(C)c(=O)[nH]c2=O)C[C@@H]1OC(=O)NP(=O)(N1CC1(C)C)N1CC1(C)C` (stereo not given in full) displayed an AWC in [11] of -0.5 g. In addition, the T/C in the assay on P388 [14] turned out to be 125%.
For the compound `CC1(C)CN1P(=O)(Nc1ccccc1)N1CC1(C)C` (stereo not given) [PHOSPHINIC ANILIDE DERIVATE], the results for the T/C in the assay on P388 [9], with P388 [14] and in the assay on P388 [15] were 138%, 169% and 144%, respectively. Further, the figures for the AWC (in assay [11]; in the assay with P388 [12]; in the assay on P388 [13]) were -0.8 g, -0.7 g and -1.3 g, respectively.
In assay [11], `CC(=O)O[C@H]1C[C@H](n2cc(C)c(=O)[nH]c2=O)O[C@@H]1COC(=O)NP(=O)(N1CC1(C)C)N1CC1(C)C` (stereo not given in full) showed an AWC of -1.3 g. Further, the T/C with P388 [14] is given as 113%.
As for `CCOP(=O)(N1CC1(C)C)N1CC1(C)C` (stereo not given), the results for the AWC in the assay on P388 [1] and in the assay with P388 [6] were -2.6 g and -5.2 g, respectively. The T/C in the assay on P388 [3] is 433%; in the assay with P388 [5], 289%.

As usually defined, the T/C is the ratio of treated to control.

For the origin of these results see ChEMBL document CHEMBL1124917 (1990).
